Experimental data reported in paper PMC8158046 (Oncoimmunology, 2021).
Positions of bridges follow the written chain, without caps; N, C: chain ends. Chains are numbered I, II in the order given. No end group written: not given here.

How the values were obtained:
MDA-MB-231 cells = assay: Tumor cell density by inverted microscope, MDA-MB-231; type: cell-based, human; conditions: 10 μg/ml; for effect on MDA-MB-231 tumor cells in the absence of PBMCs: monolayer without PBMC, microscope
How it was run: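 Tumor cells (MDA-MB-231 or MDA-MB-468, 4x10^5/2 ml) were plated overnight, then cultured with or without donor PBMCs (2x10^6/ml). Test compound or scrambled peptide was added at 10 µg/ml at 37°C, 5% CO2. Wells were washed once with PBS and cell density was documented by inverted light microscopy.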

[1] = test system: PBMCs from healthy female donors co-cultured with MDA-MB-231; assay: FACS of activated PBMC sub-populations in co-cultures with MDA-MB-231; type: cell-based, human
How it was run: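 Lymphocytes were recovered from tumor/PBMC co-cultures; samples with >98% CD45+ cells were used. Cells (0.5x10^6/50 µl PBS) were stained for CD4, CD8, CD56, NKG2D, CD14, CD69, CD57 and CD137. Gated live cells were analysed by flow cytometry; mean ± SD reported, ANOVA with Tukey-Kramer.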

[2] = test system: PBMCs co-cultured with MDA-MB-231; assay: Cytokine secretion by ELISA in supernatants of PBMC/MDA-MB-231 co-cultures; type: cell-based, human
How it was run: (§1)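 Target cells (MDA-MB-231, MDA-MB-468 or DMEM/10% FCS-grown MCF-10A; 4x10^5/2 ml) were plated overnight. PBMCs (2x10^6/ml, RPMI with 5% AB serum) were added, with test compound added at once (0.1–60 µg/ml) and scrambled peptide as control, at 37°C, 5% CO2. Supernatants were cleared (1200 rpm, 10 min) and stored at −80°C. IFNγ, TNFα, IL-2 and IL-1β were measured by ELISA.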

MDA-MB-231 xenograft = assay: MDA-MB-231 tumor xenograft in nude mice given human PBMCs; type: in vivo, BALB/C nude mice; conditions: for increase in human IFN-γ secretion in serum versus S-C24D group: 13 days after PBMC administration, p <0.05
How it was run: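 Female BALB/c nude mice (5–6 weeks) received 4x10^6 MDA-MB-231 cells s.c. in the right flank. At ~100 mm3 (day 6) they were randomized. Human PBMCs from 2 female donors were pre-incubated 5 min with test compound, scrambled peptide or PBS, then given IV. Treatment (60 or 300 µg/mouse in 200 µl PBS) followed IV twice weekly for 2 weeks. At 13 days, serum human IFNγ was measured. Paraffin tumor sections (pH 6 retrieval) were immunostained for CD45, activated CD56, CD8 and cleaved caspase-3, and 5 fields/slide on 5 slides were quantified.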

[3] = Stability in human whole blood; type: in vitro ADME
CD45 receptor [4] = molecular target: T1, CD45 receptor (Homo sapiens, UniProt P08575); assay: FACS analysis of C24D binding to PBMC sub-populations
T1 sequence (P08575 195-577 limits assumed): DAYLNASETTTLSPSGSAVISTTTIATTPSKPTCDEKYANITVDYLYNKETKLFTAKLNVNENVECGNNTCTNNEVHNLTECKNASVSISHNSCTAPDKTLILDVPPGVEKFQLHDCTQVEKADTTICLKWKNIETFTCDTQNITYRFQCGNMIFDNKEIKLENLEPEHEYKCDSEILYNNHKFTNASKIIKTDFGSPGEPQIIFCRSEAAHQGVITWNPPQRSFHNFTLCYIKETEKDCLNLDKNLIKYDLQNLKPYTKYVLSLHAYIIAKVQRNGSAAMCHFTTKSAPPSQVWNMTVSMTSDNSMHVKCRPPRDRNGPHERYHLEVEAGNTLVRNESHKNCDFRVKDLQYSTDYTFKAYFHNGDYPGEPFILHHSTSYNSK

CD45 receptor [5] = molecular target: T2, CD45 receptor (Homo sapiens, UniProt P08575); type: in vitro ADME; conditions: 1.5 μM C24D, 3 hours after adding, ELISA read-out
T2 sequence (P08575 26-1306): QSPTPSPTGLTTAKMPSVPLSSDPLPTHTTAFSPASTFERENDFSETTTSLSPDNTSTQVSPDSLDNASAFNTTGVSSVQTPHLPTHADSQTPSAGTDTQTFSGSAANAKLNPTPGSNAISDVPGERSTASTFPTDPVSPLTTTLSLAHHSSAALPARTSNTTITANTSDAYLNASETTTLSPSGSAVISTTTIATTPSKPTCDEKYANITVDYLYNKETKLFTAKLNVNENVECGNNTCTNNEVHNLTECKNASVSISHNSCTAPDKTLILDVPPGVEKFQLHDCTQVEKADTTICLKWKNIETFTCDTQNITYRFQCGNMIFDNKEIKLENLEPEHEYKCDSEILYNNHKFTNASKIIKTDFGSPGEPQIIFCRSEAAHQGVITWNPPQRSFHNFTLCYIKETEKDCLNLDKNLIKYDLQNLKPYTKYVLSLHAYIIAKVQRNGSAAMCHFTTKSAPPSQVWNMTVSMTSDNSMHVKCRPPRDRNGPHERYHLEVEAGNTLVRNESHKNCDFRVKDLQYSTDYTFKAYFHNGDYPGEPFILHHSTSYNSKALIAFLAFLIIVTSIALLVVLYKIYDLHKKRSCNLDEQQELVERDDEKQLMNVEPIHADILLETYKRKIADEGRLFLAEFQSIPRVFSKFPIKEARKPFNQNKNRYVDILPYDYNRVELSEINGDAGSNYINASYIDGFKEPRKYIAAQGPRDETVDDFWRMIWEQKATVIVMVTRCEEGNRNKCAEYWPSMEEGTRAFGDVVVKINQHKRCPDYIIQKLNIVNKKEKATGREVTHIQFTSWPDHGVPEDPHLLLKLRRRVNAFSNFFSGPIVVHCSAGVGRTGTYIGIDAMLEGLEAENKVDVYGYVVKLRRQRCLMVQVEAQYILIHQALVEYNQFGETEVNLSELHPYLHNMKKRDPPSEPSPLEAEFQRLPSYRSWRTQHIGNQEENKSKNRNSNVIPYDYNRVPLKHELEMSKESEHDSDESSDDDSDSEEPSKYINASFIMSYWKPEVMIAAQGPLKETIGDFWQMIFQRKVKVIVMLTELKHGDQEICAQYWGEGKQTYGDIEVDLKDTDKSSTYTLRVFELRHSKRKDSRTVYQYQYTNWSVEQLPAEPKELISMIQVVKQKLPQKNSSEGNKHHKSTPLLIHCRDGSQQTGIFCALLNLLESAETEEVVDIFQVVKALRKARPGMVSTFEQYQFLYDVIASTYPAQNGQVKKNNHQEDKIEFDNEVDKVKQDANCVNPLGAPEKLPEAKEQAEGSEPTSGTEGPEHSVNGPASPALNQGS

CD45 receptor [6] = molecular target: T1, CD45 receptor; type: cell-based; conditions: CD45 blocked with monoclonal antibody and blocking peptide, n = 5
CD45 signaling pathway [7] = assay: CD45 signal transduction by western blot, PBMC/MDA-MB-231 co-cultures; type: cell-based, human; conditions: 10 µg/ml, n = 9, p <0.27
CD45 signaling pathway [8] = assay: CD45 signal transduction by intracellular FACS, PBMC/MDA-MB-231 co-cultures; type: cell-based, human; conditions: PBMCs co-cultured with MDA-MB-231 for 24hs, C24D for 15 minutes
How it was run: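 PBMCs (2x10^6/ml, RPMI with 5% AB serum) were co-cultured for 24 h at 37°C, 5% CO2 with MDA-MB-231 cells pre-plated overnight (4x10^5/2 ml). Test compound was then added for 15 minutes. Phosphorylation was read by FACS in live PBMCs and normalized to the scrambled-peptide control.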

CD45 signaling pathway [9] = assay: Protein phosphorylation by western blot in fresh PBMCs from TNBC patients; type: cell-based, human; conditions: fresh PBMCs from 5 TNBC patients, C24D 5 to 60 minutes, mean ± SD
How it was run: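 PBMCs were lysed in buffer containing phosphatase inhibitors (NaF, Na3VO4, β-glycerophosphate), freeze-thawed once and cleared at 14,000 rpm. Lysates were run on 10% SDS-PAGE and blotted for phospho-Lck Y505, phospho-Lck Y394, phospho-VAV-1 Y174 and phospho-ZAP70 Y493, with GAPDH as loading control. Bands were quantified by infrared imaging, normalized to control, and reported as mean ± SD.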

CD45 signaling pathway [10] = type: cell-based, human; conditions: incubated with C24D for 5 to 24 hours, 5 separate experiments
[11] = test system: PBMCs co-cultured with MCF-10A; assay: Cytokine secretion in co-cultures of MCF-10A normal breast cells and PBMCs; type: cell-based, human; conditions: MCF-10A/PBMC co-culture after C24D, n = 3
How it was run: as §1

[12] = test system: MCF-10A normal breast cells; assay: MCF-10A cell killing by FACS; type: cell-based, human; conditions: for spontaneous cell apoptosis (killing) of MCF-10A cells: 10 μg/ml, 4–6 days, PBMC+MCF-10A, N = 3, mean ± SD
How it was run: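 MCF-10A cells were co-cultured with donor PBMCs (2x10^6/ml) plus test compound or scrambled peptide at 37°C, 5% CO2. Adherent cells were then detached. Anti-CD45 staining was used to exclude leukocytes, and apoptosis in the gated CD45-negative cells was measured by Annexin V/PI flow cytometry.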

[13] = 10 μg/ml C24D added to co-cultures
[14] = 10 μg/ml C24D, PBMCs from 11 healthy female donors, mean ± SD

I: CGHHLLRPRRRKRPHSIPTPILIFRSP / II: CGHHLLRPRRRKRPHSIPTPILIFRSP (disulfide I:1-II:1) [C24D]
tumor apoptosis seen by microscope in PBMC/MDA-MB-231 co-cultures (MDA-MB-231 cells; PBMCs from healthy donors): massive tumor apoptosis | effect on MDA-MB-231 tumor cells in the absence of PBMCs (MDA-MB-231 cells): no effect | CD57 expression [1, 13]: not influenced | percentage of NKG2D+ and CD45RO+ cells [1, 13]: not influenced | percentage of CD4+/CD69+ cells [1, 14]: 4.1 ± 1.58% | percentage of CD8+/CD69+ cells [1, 14]: 33.23% | increase in secretion of IL-2 ([2]; C24D 4–6 days, MDA-MB-231/PBMC co-cultures, n = 7, p < 0.0007): 92.2% | increase in secretion of TNF-α ([2]; C24D 4–6 days, MDA-MB-231/PBMC co-cultures, n = 7, p < 0.04): 98% | increase in secretion of IFN-γ ([2]; C24D 4–6 days, MDA-MB-231/PBMC co-cultures, n = 8, p <0.03): 90% | cytokine secretion (IFNγ, IL-2, TNFα, IL-1β) in PBMCs alone ([2]; C24D added to PBMCs alone, no tumor cells): No effect | secretion of IL-1β by monocytes ([2]; C24D added to co-cultures): non-significant effect | tumor cell apoptosis (Cleaved Caspase-3 immunofluorescence) (MDA-MB-231 xenograft; 60 μg (p <0.0013) and 300 μg (p <0.049) per mouse): significant increase | increase in human IFN-γ secretion in serum versus S-C24D group (MDA-MB-231 xenograft; 60 μg per mouse): 68% | increase in human IFN-γ secretion in serum versus S-C24D group (MDA-MB-231 xenograft; 300 μg per mouse): 82% | infiltration of human CD45+ cells in the tumor (immunofluorescence) (MDA-MB-231 xenograft; 60 and 300 μg doses vs S-C24D, p <0.015 and p <0.023): significantly induced | tumor-infiltrating NK (activated CD56+) cells (immunofluorescence) (MDA-MB-231 xenograft; 60 or 300 μg per mouse, p <0.011 and p <0.042): significant increase | tumor-infiltrating human CD8 T cells (immunofluorescence) (MDA-MB-231 xenograft; 60 or 300 μg per mouse, p <0.07 and p <0.1): non-significant | half-life [3]: 2.75 h | percentage of C24D binding to CD16 after exposure to tumor cells (CD45 receptor [4]): not affected | leukocyte sub-populations that bound C24D (CD45 receptor [4]; PBMCs from healthy female donors, C24D conjugated to Alexa-488 dye): all 9 of the tested T, NK and monocyte sub-populations bound C24D | percentage of CD45+ gated PBMCs that bind C24D (double staining) (CD45 receptor [4]; anti CD45 monoclonal antibody (CD45-APC) and C24D-Alexa-488 conjugated peptide): 100% | effect of C24D treatment on C24D binding to CD8 and NKG2D sub-populations exposed to MDA-MB-231 (CD45 receptor [4]; p <0.05): reversed the decrease | decrease of binding to CD45 in the presence of human plasma (CD45 receptor [5]): 20% | IFN-γ in supernatants of co-cultures with blocked CD45 receptor (CD45 receptor [6]): 107 ± 27 pg/mL | phosphorylation of Lck Y394 (CD45 signaling pathway [7]): increased, but not significant statistically | phosphorylation of Y394 in Lck (CD45 signaling pathway [8]; n = 3): increase | increase of the phosphorylation of VAV-1 versus control (CD45 signaling pathway [8]; n = 3, mean ± SD): 36.2 ± 4.0% | increase of the phosphorylation of Y493 in ZAP70 versus control (CD45 signaling pathway [8]; n = 3, mean ± SD): 50.13 ± 10.2% | phosphorylation of Lck Y394 after addition of C24D, normalized to control (CD45 signaling pathway [9]): 117.4 ± 36.2% | phosphorylation of Lck Y505 after addition of C24D, normalized to control (CD45 signaling pathway [9]): 79.2 ± 3.6% | phosphorylation of VAV-1 after addition of C24D, normalized to control (CD45 signaling pathway [9]): 88.4 ± 26.9% | phosphorylation of ZAP70 Y493 after addition of C24D, normalized to control (CD45 signaling pathway [9]): 116.4 ± 10.4% | Lck, ZAP70 and VAV-1 activation in fresh PBMCs from healthy donors in the absence of tumors (CD45 signaling pathway [10]): no effect | TNF-α concentration [11]: 5.6 ± 0.2 pg/mL | spontaneous cell apoptosis (killing) of MCF-10A cells [12]: 6.47 ± 0.94% | killing in MCF-10A and PBMCs co-cultures ([12]; treatment with C24D): failed to induce killing

CG-PPRIHPLKRISRTRLPRLHRPFHIS [S-C24D, reference compound]
effect on MDA-MB-231 tumor cells in the absence of PBMCs (MDA-MB-231 cells): no effect | IFN-γ in supernatants of co-cultures with blocked CD45 receptor (CD45 receptor [6]): 108 ± 20 pg/mL | spontaneous cell apoptosis (killing) of MCF-10A cells [12]: 7.25 ± 2.34%
